Source: ChEMBL document CHEMBL4257543, “Structural optimization and antibacterial evaluation of rhodomyrtosone B analogues against MRSA strains” (Medchemcomm, 2018)
≈ marks a conversion by molar mass, not a printed value. Calls of active or inactive are those of the source.

Key:
[1] = test system: Staphylococcus aureus; test: Antibacterial activity against Staphylococcus aureus ATCC 6538 by micro dilution susceptibility test; assay type: functional
Method in brief: (§1)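 Microbroth dilution MIC in Mueller–Hinton broth following CLSI guidelines, vancomycin as positive control; resazurin added as visible growth indicator. Assays run at least in triplicate.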

[2] = test system: Staphylococcus aureus; test: Antibacterial activity against methicillin-resistant Staphylococcus aureus JCSC 4788 by micro dilution susceptibility test; assay type: functional; method in brief: as §1
[3] = test system: Staphylococcus aureus; test: Induction of membrane disruption in methicillin-resistant Staphylococcus aureus JCSC 4788 assessed as increase in fluorescence intensity at 0.25 to 8 ug/ml measured after 3 hrs by SYTOX green dye based fluorescence assay; assay type: functional, organism-based
Method in brief: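 Exponential-phase MRSA JCSC 4788 washed and set to OD620 0.4 in 0.85% NaCl, exposed to serial compound concentrations for 3 h, then 3 μM SYTOX Green for 20 min. Fluorescence read at ex 504/em 523 nm with melittin as positive control and vancomycin as comparator; mean ± SD, n = 3.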

[4] = test system: Staphylococcus aureus; test: Antibacterial activity against methicillin-resistant Staphylococcus aureus JCSC 4788 at sub-MIC re-passaged at 24 hrs intervals for 5 times by micro dilution susceptibility test; assay type: functional, organism-based
Method in brief: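 Exponential-phase MRSA JCSC 4788 at 37 °C passaged into fresh MHB containing compound at a sub-inhibitory concentration and re-passaged at 24 h intervals up to at least 20 passages; MIC then redetermined by CLSI microbroth dilution in MHB. Resistance defined as a more than 4-fold increase over the initial MIC.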

[5] = test system: Staphylococcus aureus; test: Ratio of MIC for methicillin-resistant Staphylococcus aureus JCSC 4788 re-passaged at 24 hrs intervals for 20 times to MIC for methicillin-resistant Staphylococcus aureus JCSC 4788; assay type: functional
Method in brief: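 Sequential passaging of MRSA JCSC 4788 in MHB with sub-inhibitory compound at 24 h intervals for at least 20 passages at 37 °C. MIC after passaging, by CLSI microbroth dilution, is divided by the initial MIC. Resistance is defined as a rise of more than 4-fold.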

Row | Structure (SMILES) | MIC [1] | MIC [2] | Activity [3] | Activity [4] | Ratio [5]
1 | CCC(=O)c1c(O)cc(O)c2c1OC1=C(C(=O)C(C)(C)C(=O)C1(C)C)C2CC(C)C (stereo not given) | 2 mg/L (≈ 4.83 µM) | 2 mg/L (≈ 4.83 µM) |  |  | 
2 | CCCCC(=O)c1c(O)cc(O)c2c1OC1=C(C(=O)C(C)(C)C(=O)C1(C)C)C2CC(C)C (stereo not given) | 0.5 mg/L (≈ 1.13 µM) | 1 mg/L (≈ 2.26 µM) |  |  | 
3 | CC[C@H](C)[C@H](NC(=O)CN)C(=O)NCC(=O)N[C@@H](C)C(=O)N[C@H](C(=O)N[C@@H](CC(C)C)C(=O)N[C@@H](CCCCN)C(=O)N[C@H](C(=O)N[C@@H](CC(C)C)C(=O)N[C@H](C(=O)N[C@H](C(=O)NCC(=O)N[C@@H](CC(C)C)C(=O)N1CCC[C@H]1C(=O)N[C@@H](C)C(=O)N[C@@H](CC(C)C)C(=O)N[C@H](C(=O)N[C@@H](CO)C(=O)N[C@@H](Cc1c[nH]c2ccccc12)C(=O)N[C@H](C(=O)N[C@@H](CCCCN)C(=O)N[C@@H](CCCNC(=N)N)C(=O)N[C@@H](CCCCN)C(=O)N[C@@H](CCCNC(=N)N)C(=O)N[C@@H](CCC(N)=O)C(=O)N[C@@H](CCC(N)=O)C(N)=O)[C@@H](C)CC)[C@@H](C)CC)[C@@H](C)O)[C@@H](C)O)C(C)C)C(C)C |  |  | Active |  | 
4 | CCCCCCCCCCCC(=O)c1c(O)cc(O)c2c1OC1=C(C(=O)C(C)(C)C(=O)C1(C)C)C2CC(C)C (stereo not given) | 8 mg/L (≈ 14.8 µM) | 8 mg/L (≈ 14.8 µM) |  |  | 
5 | CC(C)CC1C2=C(Oc3c(C(=O)Cc4ccccc4)c(O)cc(O)c31)C(C)(C)C(=O)C(C)(C)C2=O (stereo not given) | 4 mg/L (≈ 8.39 µM) | 4 mg/L (≈ 8.39 µM) |  |  | 
6 | CCCCCCCCCCCCCCCC(=O)c1c(O)cc(O)c2c1OC1=C(C(=O)C(C)(C)C(=O)C1(C)C)C2CC(C)C (stereo not given) | > 256 mg/L | > 256 mg/L |  |  | 
7 | CC1COc2c(N3CCN(C)CC3)c(F)cc3c(=O)c(C(=O)O)cn1c23 (stereo not given) [OFLOXACIN] |  |  |  | inactive | 16
8 | CC(C)CC(=O)c1c(O)cc2c(c1O)C(CC(C)C)C1=C(O2)C(C)(C)C(=O)C(C)(C)C1=O (stereo not given) | 1 mg/L (≈ 2.26 µM) | 1 mg/L (≈ 2.26 µM) |  |  | 
9 | CC(C)CC1C2=C(Oc3c(C=O)c(O)cc(O)c31)C(C)(C)C(=O)C(C)(C)C2=O (stereo not given) | 128 mg/L (≈ 331 µM) | 128 mg/L (≈ 331 µM) |  |  | 
10 | CC(C)CC1C2=C(Oc3c(C(=O)C4CCC4)c(O)cc(O)c31)C(C)(C)C(=O)C(C)(C)C2=O (stereo not given) | 4 mg/L (≈ 9.08 µM) | 8 mg/L (≈ 18.2 µM) |  |  | 
11 | CCCCCCCCCC(=O)c1c(O)cc(O)c2c1OC1=C(C(=O)C(C)(C)C(=O)C1(C)C)C2CC(C)C (stereo not given) | 0.5 mg/L (≈ 0.975 µM) | 0.5 mg/L (≈ 0.975 µM) |  |  | 
12 | CC(C)CC1C2=C(Oc3c(C(=O)CCc4ccccc4)c(O)cc(O)c31)C(C)(C)C(=O)C(C)(C)C2=O (stereo not given) | 2 mg/L (≈ 4.08 µM) | 2 mg/L (≈ 4.08 µM) |  |  | 
13 | CC(C)CC1C2=C(Oc3c(C(=O)C4CCCC4)c(O)cc(O)c31)C(C)(C)C(=O)C(C)(C)C2=O (stereo not given) | 4 mg/L (≈ 8.8 µM) | 4 mg/L (≈ 8.8 µM) |  |  | 
